ChEMBL document CHEMBL3856193, “Combretastatin A-4 analogues with benzoxazolone scaffold: Synthesis, structure and biological activity” (Eur J Med Chem, 2016)

Assays:
Type in all cases: functional, cell-based
[1] = Growth inhibition of human HepG2 cells measured after 72 hrs by MTT assay; settings: HepG2, 72 h
Method in brief: (§1)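 Cells seeded at 1 x 10^4/100 µL, treated 24 h later with drug diluted from 2 mmol/L DMSO stock (0.01% DMSO final), 72 h incubation. MTT added for 3 h at 37°C, formazan dissolved in 0.1 N HCl/isopropanol, OD read at 550/630 nm. Eight replicates per concentration, mean ± SD. IC50 from curve fitting. Cells kept at 37°C in humidified CO2.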

[2] = Growth inhibition of human K562 cells measured after 72 hrs by MTT assay; settings: K562, 72 h; method in brief: as §1
[3] = Growth inhibition of human EAhy926 cells measured after 72 hrs by MTT assay; settings: EA.hy 926, 72 h; method in brief: as §1

Row | SMILES | IC50 [1] | IC50 [2] | IC50 [3]
1 | COc1cc(/C=C\c2cccc3oc(=O)n(C)c23)cc(OC)c1OC | 19 µM | 10.1 µM | 14.8 µM
2 | COc1cc(/C=C\c2cccc3c2oc(=O)n3C)cc(OC)c1OC | 1.07 µM | 0.71 µM | 10.3 µM
3 | COc1ccc(/C=C\c2cccc3oc(=O)n(C)c23)cc1 | 16.1 µM | 0.96 µM | 39.9 µM
4 | COc1ccc(/C=C\c2cccc3c2oc(=O)n3C)cc1 | 47.2 µM | > 50 µM | > 50 µM
5 | COc1ccc(/C=C\c2ccc3oc(=O)n(C)c3c2)cc1OC | 42.1 µM | > 50 µM | > 50 µM
6 | COc1ccc(/C=C\c2ccc3c(c2)oc(=O)n3C)cc1 | > 50 µM | > 50 µM | > 50 µM
7 | COc1cc(/C=C\c2ccc3oc(=O)n(C)c3c2)cc(OC)c1OC | 39.7 µM | > 50 µM | > 50 µM
8 | COc1cc(/C=C\c2cccc3c2oc(=O)n3C)cc(OC)c1 | 4.25 µM | 0.95 µM | 9.53 µM
